Test system: HepG2
Assay: Antiproliferative activity against human HepG2 cells after 24 hrs by MTT assay
Assay type: functional, cell-based
Details: HepG2, 24 h
Summary of the method: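 Seeded at 1 × 10⁴ cells per well, incubated 24 h before treatment. MTT (20 µL of 5 mg/mL in PBS) added per well and incubated until purple precipitate appeared. Medium removed, precipitate dissolved in 150 µL DMSO, shaken 10 min, absorbance read at 570 nm. Growth expressed as percentage of untreated control.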

IC50 | Structure (SMILES)
> 10000 nM | COc1ccc(C(=O)/C=C/c2cccc3c2ccn3Cc2cccc(Br)c2)c2c1C=CC(C)(C)O2
670 nM | CCCCCOc1ccc(C(=O)/C=C/c2ccc3c(ccn3C)c2)c2c1C=CC(C)(C)O2
3460 nM | COc1ccc(C(=O)/C=C/c2cn(Cc3ccc(C(F)(F)F)cc3)c3ccccc23)c2c1C=CC(C)(C)O2
620 nM | Cn1ccc2cc(/C=C/C(=O)c3ccc(OS(=O)(=O)c4ccc(Br)cc4C(F)(F)F)c4c3OC(C)(C)C=C4)ccc21
> 10000 nM | COc1ccc(C(=O)/C=C/c2cccc3c2ccn3Cc2cccc(F)c2)c2c1C=CC(C)(C)O2
2130 nM | COc1ccc(C(=O)/C=C/c2cn(Cc3cccc(Cl)c3)c3ccccc23)c2c1C=CC(C)(C)O2
5540 nM | CCn1ccc2c(/C=C/C(=O)c3ccc(OC)c4c3OC(C)(C)C=C4)cccc21
750 nM | CCOc1ccc(C(=O)/C=C/c2ccc3c(ccn3C)c2)c2c1C=CC(C)(C)O2
7620 nM | COc1ccc(C(=O)/C=C/c2cccc3cc[nH]c23)c2c1C=CC(C)(C)O2
460 nM | CCCOc1ccc(C(=O)/C=C/c2ccc3c(ccn3C)c2)c2c1C=CC(C)(C)O2
> 10000 nM | COc1ccc(C(=O)/C=C/c2cccc3ccn(Cc4cccc(Cl)c4)c23)c2c1C=CC(C)(C)O2
> 10000 nM | COc1ccc(C(=O)/C=C/c2cn(Cc3ccc(F)cc3)c3ccccc23)c2c1C=CC(C)(C)O2
> 10000 nM | CCn1ccc2cccc(/C=C/C(=O)c3ccc(OC)c4c3OC(C)(C)C=C4)c21
> 10000 nM | COc1ccc(C(=O)/C=C/c2cn(CC(C)C)c3ccccc23)c2c1C=CC(C)(C)O2
> 10000 nM | COc1ccc(C(=O)/C=C/c2cccc3ccn(Cc4cccc(F)c4)c23)c2c1C=CC(C)(C)O2
> 10000 nM | COc1ccc(C(=O)/C=C/c2cccc3ccn(C)c23)c2c1C=CC(C)(C)O2
750 nM | COc1cccc(S(=O)(=O)Oc2ccc(C(=O)/C=C/c3ccc4c(ccn4C)c3)c3c2C=CC(C)(C)O3)c1
4450 nM | COc1ccc(C(=O)/C=C/c2ccc3c(ccn3CCN3CCCCC3)c2)c2c1C=CC(C)(C)O2
520 nM | CC(=O)Oc1ccc(C(=O)/C=C/c2ccc3c(ccn3C)c2)c2c1C=CC(C)(C)O2

IC50 | Structure (SMILES)
2230 nM | COc1ccc(C(=O)/C=C/c2cn(C)c3ccccc23)c2c1C=CC(C)(C)O2
3230 nM | COc1ccc(C(=O)/C=C/c2cn(CCN3CCOCC3)c3ccccc23)c2c1C=CC(C)(C)O2
1380 nM | COc1ccc(C(=O)/C=C/c2cn(Cc3cccc(Br)c3)c3ccccc23)c2c1C=CC(C)(C)O2
> 10000 nM | COc1ccc(C(=O)/C=C/c2cn(Cc3ccc(Cl)cc3)c3ccccc23)c2c1C=CC(C)(C)O2
> 10000 nM | COc1ccc(C(=O)/C=C/c2cn(Cc3ccccc3Br)c3ccccc23)c2c1C=CC(C)(C)O2
690 nM | Cn1ccc2cc(/C=C/C(=O)c3ccc(OS(=O)(=O)c4cc(F)cc(F)c4)c4c3OC(C)(C)C=C4)ccc21
1870 nM | CC(C)c1ccc(S(=O)(=O)Oc2ccc(C(=O)/C=C/c3ccc4c(ccn4C)c3)c3c2C=CC(C)(C)O3)cc1
4700 nM | COCn1cc(/C=C/C(=O)c2ccc(OC)c3c2OC(C)(C)C=C3)c2ccccc21
2810 nM | COc1ccc(C(=O)/C=C/c2cn(CC=C(C)C)c3ccccc23)c2c1C=CC(C)(C)O2
920 nM | CCCCC(=O)Oc1ccc(C(=O)/C=C/c2ccc3c(ccn3C)c2)c2c1C=CC(C)(C)O2
3010 nM | CCn1cc(/C=C/C(=O)c2ccc(OC)c3c2OC(C)(C)C=C3)c2ccccc21
4950 nM | COc1ccc(C(=O)/C=C/c2ccc3cc[nH]c3c2)c2c1C=CC(C)(C)O2
8380 nM | COc1ccc(C(=O)/C=C/c2cccc3[nH]ccc23)c2c1C=CC(C)(C)O2
1550 nM | Cn1ccc2cc(/C=C/C(=O)c3ccc(OS(=O)(=O)c4cccc(C(F)(F)F)c4)c4c3OC(C)(C)C=C4)ccc21
> 10000 nM | COc1ccc(C(=O)/C=C/c2cn(Cc3ccccc3C(F)(F)F)c3ccccc23)c2c1C=CC(C)(C)O2
> 10000 nM | CCn1ccc2ccc(/C=C/C(=O)c3ccc(OC)c4c3OC(C)(C)C=C4)cc21
> 10000 nM | COc1ccc(C(=O)/C=C/c2cccc3c2ccn3Cc2cccc(Cl)c2)c2c1C=CC(C)(C)O2
3090 nM | COc1ccc(C(=O)/C=C/c2cn(Cc3cccc(F)c3)c3ccccc23)c2c1C=CC(C)(C)O2
2750 nM | COc1ccc(C(=O)/C=C/c2cn(Cc3ccccc3F)c3ccccc23)c2c1C=CC(C)(C)O2

IC50 | Structure (SMILES)
> 10000 nM | COc1ccc(C(=O)/C=C/c2ccc3ccn(Cc4cccc(Br)c4)c3c2)c2c1C=CC(C)(C)O2
780 nM | CC(C)Oc1ccc(C(=O)/C=C/c2ccc3c(ccn3C)c2)c2c1C=CC(C)(C)O2
1780 nM | COc1ccc(C(=O)/C=C/c2cn(Cc3ccccc3)c3ccccc23)c2c1C=CC(C)(C)O2
1060 nM | COc1ccc(C(=O)/C=C/c2ccc3[nH]ccc3c2)c2c1C=CC(C)(C)O2
> 10000 nM | COc1ccc(C(=O)/C=C/c2cccc3ccn(Cc4cccc(Br)c4)c23)c2c1C=CC(C)(C)O2
860 nM | Cc1ccc(S(=O)(=O)Oc2ccc(C(=O)/C=C/c3ccc4c(ccn4C)c3)c3c2C=CC(C)(C)O3)cc1
1530 nM | Cn1ccc2cc(/C=C/C(=O)c3ccc(OS(=O)(=O)c4c(F)c(F)c(F)c(F)c4F)c4c3OC(C)(C)C=C4)ccc21
840 nM | COc1ccc(C(=O)/C=C/c2ccc3c(ccn3C)c2)c2c1C=CC(C)(C)O2
> 10000 nM | COc1ccc(C(=O)/C=C/c2cn(Cc3ccc(Br)cc3)c3ccccc23)c2c1C=CC(C)(C)O2
> 10000 nM | COc1ccc(C(=O)/C=C/c2ccc3ccn(Cc4cccc(Cl)c4)c3c2)c2c1C=CC(C)(C)O2
1940 nM | COc1ccc(C(=O)/C=C/c2cn(Cc3ccccc3Cl)c3ccccc23)c2c1C=CC(C)(C)O2
630 nM | CCCCOc1ccc(C(=O)/C=C/c2ccc3c(ccn3C)c2)c2c1C=CC(C)(C)O2
2750 nM | COc1ccc(C(=O)/C=C/c2cccc3c2ccn3C)c2c1C=CC(C)(C)O2
970 nM | CC(C)COc1ccc(C(=O)/C=C/c2ccc3c(ccn3C)c2)c2c1C=CC(C)(C)O2
2180 nM | COc1ccc(C(=O)/C=C/c2cn(Cc3cccc(C(F)(F)F)c3)c3ccccc23)c2c1C=CC(C)(C)O2
> 10000 nM | COc1ccc(C(=O)/C=C/c2ccc3ccn(Cc4cccc(F)c4)c3c2)c2c1C=CC(C)(C)O2
570 nM | COc1cc([N+](=O)[O-])ccc1S(=O)(=O)Oc1ccc(C(=O)/C=C/c2ccc3c(ccn3C)c2)c2c1C=CC(C)(C)O2
370 nM | CC(C)C(=O)Oc1ccc(C(=O)/C=C/c2ccc3c(ccn3C)c2)c2c1C=CC(C)(C)O2
8850 nM | COc1ccc(C(=O)/C=C/c2ccc3ccn(C)c3c2)c2c1C=CC(C)(C)O2

Reference: ChEMBL document CHEMBL3232988, “Design, synthesis and biological evaluation of a series of pyrano chalcone derivatives containing indole moiety as novel anti-tubulin agents” (Bioorg Med Chem, 2014)
